Measured values: ChEMBL document CHEMBL1124309, “Toward the synthesis of isozyme-specific enzyme inhibitors. Potent inhibitors of rat methionine adenosyltransferases. Effect of one-atom elongation of the ribose-P alpha bridge in two covalent adducts of L-methionine and beta,gamma-imido-ATP” (J Med Chem, 1988)

What was measured:
[1] = target: T1, S-adenosylmethionine synthetase (MAT 1 and MAT 2) (Rattus norvegicus, UniProt P13444+P18298); experiment: Inhibition constant of Met varied compound was measured on MT variant methionine adenosyltransferase in rat ascitic hepatoma cells; assay type: cell-based
Summary of the method: (§1)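 L-[methyl-14C]methionine varied at six to eight levels, (0.5-4.0)×KM, with MgATP fixed at 2 mM for both M-2 and M-T; two inhibitor levels plus control. Incubations run in duplicate for 10 min at 37 °C, pH 8.2 Tris buffer with KCl, MgCl2 and DTT. Product on phosphocellulose discs counted by scintillation; no-ATP blanks. Ki from replots of double-reciprocal slopes/intercepts.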

[2] = target: T1, S-adenosylmethionine synthetase (MAT 1 and MAT 2); experiment: Inhibition constant of ATP varied compound was measured on MT variant methionine adenosyltransferase in rat ascitic hepatoma cells; assay type: cell-based
Summary of the method: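 M-T variant; MgATP varied at six to eight levels, (0.5-4.0)×KM, with L-[methyl-14C]methionine fixed at 120 μM; two inhibitor levels plus uninhibited control. Duplicate 10-min incubations at 37 °C in pH 8.2 Tris/KCl/MgCl2/DTT. Stopped with HClO4-methionine; labelled product bound to phosphocellulose discs, scintillation counted; no-ATP blanks. Ki by replotting double-reciprocal slopes/intercepts.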

[3] = target: T1, S-adenosylmethionine synthetase (MAT 1 and MAT 2); experiment: Inhibition constant of ATP varied compound was measured on M-2 variate methionine adenosyltransferase in rat kidney
Summary of the method: (§2)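 Rat M-2 enzyme; MgATP varied at six to eight levels, (0.5-4.0)×KM, with L-[methyl-14C]methionine fixed at 60 μM; two inhibitor levels plus no-inhibitor control. 10 min, 37 °C, pH 8.2 Tris/KCl/MgCl2/DTT buffer, duplicates. Acid-stopped; product on phosphocellulose discs counted by scintillation; no-ATP blanks. Ki from slope/intercept replots of double-reciprocal plots.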

[4] = target: T1, S-adenosylmethionine synthetase (MAT 1 and MAT 2); experiment: Inhibition constant of Met varied compound was measured on M-2 variant methionine adenosyltransferase in rat kidney; summary of the method: as §1
[5] = target: T1, S-adenosylmethionine synthetase (MAT 1 and MAT 2); experiment: Inhibition constant of ATP varied compound was measured on M-2 variate Methionine adenosyltransferase in rat kidney; summary of the method: as §2
[6] = target: T1, S-adenosylmethionine synthetase (MAT 1 and MAT 2); experiment: Inhibition constant of Met varied compound was measured on M-2 variant Methionine adenosyltransferase in rat kidney; summary of the method: as §1

Ki [1] [nM] | Ki [2] [nM] | Ki [3] [nM] | Ki [4] [nM] | Ki [5] [nM] | Ki [6] [nM] | Compound
1500 | 810 | 440 | 2100 |  |  | Nc1ncnc2c1ncn2[C@@H]1O[C@H](C(CCOP(=O)(O)OP(=O)(O)NP(=O)(O)O)SCCC(N)C(=O)O)[C@@H](O)[C@H]1O (stereo partly specified)
2300 | 270 | 360 | 3000 |  |  | Nc1ncnc2c1ncn2[C@@H]1O[C@H]([C@@H](CNP(=O)(O)OP(=O)(O)OP(=O)(O)O)SCCC(N)C(=O)O)[C@@H](O)[C@H]1O (stereo partly specified)
670 | 210 |  |  | 130 | 650 | Nc1ncnc2c1ncn2[C@@H]1O[C@H]([C@H](CSCCC(N)C(=O)O)OP(=O)(O)OP(=O)(O)NP(=O)(O)O)[C@@H](O)[C@H]1O (stereo partly specified)
2700 | 630 | 390 | 2200 |  |  | Nc1ncnc2c1ncn2[C@@H]1O[C@H](CC(CSCC[C@H](N)C(=O)O)OP(=O)(O)OP(=O)(O)NP(=O)(O)O)[C@@H](O)[C@H]1O (stereo partly specified)
